RGS4 inh: RGS4 inhibitors, primary screen, cell-based, HEK293 M3R inducible RGS4, calcium flux | Regulator of G-protein signaling 4 (Homo sapiens), P49798 | Fluo-4 calcium flux; active compounds read high; triggered by carbachol at its EC20 | B-score at 10 µM | 310,000 compounds, 0.45% hits | AID 463165, 2010;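 active = B-score, a plate-corrected calcium signal, over three deviations above library mean, with baseline fluorescence within five deviations of library mean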;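 also: RGS4 expression induced by doxycycline in cells with stable M3 receptor; B-score is computed from the integrated fluorescence ratio over baseline after carbachol; higher B-score means a larger calcium signal and so more RGS4 inhibition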
Target sequence (P49798 whole entry, looked up): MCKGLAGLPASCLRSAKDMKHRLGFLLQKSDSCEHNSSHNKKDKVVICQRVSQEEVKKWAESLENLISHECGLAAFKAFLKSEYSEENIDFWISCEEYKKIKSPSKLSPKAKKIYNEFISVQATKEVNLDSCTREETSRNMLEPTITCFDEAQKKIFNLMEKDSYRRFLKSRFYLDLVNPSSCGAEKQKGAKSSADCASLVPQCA
MrgX1 agonist: agonists of human MrgX1 receptor, primary screen, HEK293 cells, Fluo-4 calcium flux | Mas-related G-protein coupled receptor member X1 (Homo sapiens), Q96LB2 | Fluo-4 calcium fluorescence, agonist mode; active compounds read high | B-score at 10 µM | 310,000 compounds, 0.44% hits | AID 588627, 2011;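 active = calcium response B-score plate-corrected fluorescence ratio at least 3 library SD, with starting fluorescence B-score inside 5 SD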
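Material: MrgX1-expressing HEK293 cells; input: 15,000 cells per well; doses: test compound given as first of three sequential additions; schedule: overnight plating before 1 h dye loading; technique: Fluo-4 NW calcium-flux fluorescence, kinetic read; evaluation: baseline-normalised fluorescence change ratio, B-scored; control set: plate-wise positive and negative controls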
RGS4 act: RGS4 potentiators or activators, primary screen, cell-based, HEK293 M3R inducible RGS4, calcium flux; B-score at 10 µM; carbachol calcium flux Fluo4; active compounds read low; 310,000 compounds, 0.92% hits;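 active = B-score of the integrated calcium signal more than 4 SD below the library mean, with starting fluorescence not abnormally high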;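 also: negative B-score means reduced calcium response which marks RGS4 activation or potentiation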
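System – HEK293 FlpIn-TREx cells, stable M3R, doxycycline-inducible RGS4 · Reagent – ECmax carbachol challenge · Times – compound preincubation 20 min at room temperature before agonist · Technique – Fluo4 fluorescence kinetic imaging of calcium · Measure – B score of integrated Fluo4 ratio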
MrgX1 allo act: positive allosteric modulators of MrgX1, primary screen, HEK293 cells, Fluo-4 calcium flux; FDSS; active compounds read high; B-score at 10 µM; AID 588675, 2011; 310,000 compounds, 0.63% hits; Mas-related G-protein coupled receptor member X1 (Homo sapiens), Q96LB2;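 active = plate-corrected calcium response at least 3 library SD above typical, normal starting fluorescence, not activating the receptor alone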;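 also: compound read alongside a low EC10 to EC30 dose of BAM8-22 agonist; peak minus trough fluorescence over baseline measured at the second addition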
PHOSPHO1 block: PubChem AID 1565 | recombinant PHOSPHO1, absorbance phosphatase assay | inhibition, % at 13.3 µM | 290,000 compounds, 1.1% hits; in the data active = inhibition above about 60%
Target sequence (Q8TCT1 whole entry, looked up): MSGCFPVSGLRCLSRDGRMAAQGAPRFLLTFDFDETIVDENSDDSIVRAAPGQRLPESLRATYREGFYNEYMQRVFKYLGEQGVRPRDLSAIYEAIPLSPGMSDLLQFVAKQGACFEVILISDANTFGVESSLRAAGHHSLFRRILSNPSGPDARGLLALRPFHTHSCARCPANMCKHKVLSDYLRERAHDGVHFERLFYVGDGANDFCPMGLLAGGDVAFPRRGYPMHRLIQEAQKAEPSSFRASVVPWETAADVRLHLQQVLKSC
MrgX1 antag: antagonists of human MrgX1 receptor, primary screen, HEK293 cells, Fluo-4 calcium flux. BAM8-22 antagonism; active compounds read low. 310,000 compounds, 1.3% hits. B-score at 10 µM. Mas-related G-protein coupled receptor member X1 (Homo sapiens), Q96LB2. AID 588676, 2011;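 active = calcium-response B-score plate-corrected more than 3 library SD below zero, starting fluorescence within 5 deviations, no agonist response on first addition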;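 also: peak minus trough fluorescence over baseline after final BAM8-22 challenge near maximal dose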
MrgX1 antag conf: MrgX1 receptor antagonists, duplicate retest, confirmation, HEK293 cells, Fluo-4 calcium flux. AID 602420, 2012. shares compounds with MrgX1 antag. BAM8-22 calcium flux; active compounds read low. remaining BAM8-22 calcium response % of control (active compounds read low), % at 10 µM. 2,300 compounds, 19% hits;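 active = remaining agonist calcium response no higher than 100% minus 3 SD of agonist-only control wells, with starting fluorescence near control levels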;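 also: agonist BAM8-22 given at a near maximal EC90 to ECmax level; peak minus minimum fluorescence divided by baseline after agonist addition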
HEK293 Ca flux: nonspecific calcium signal in parental HEK293, confirmation, counter-screen for MrgX1 antagonist project, parental HEK293 cells, Fluo-4 calcium flux | 4,000 compounds, 2% hits | shares compounds with MrgX1 antag | Fluo-4 calcium fluorescence, FDSS | AID 624111, 2012 | fluorescence ratio F(max-min)/F0 at 10 µM;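 active = duplicate-averaged calcium fluorescence ratio at least three times the standard deviation of buffer wells, a nonspecific response in parental cells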
HEK293 Ca counter: calcium response in parental HEK293 cells, primary screen, counter-screen for MrgX1 allosteric activator project, cell-based, Fluo-4 calcium flux, duplicate; 4,000 compounds, 0.4% hits; Fluo-4 fluorescence ratio; active compounds read high; fluorescence ratio F(max-min)/F0 at 10 µM; shares compounds with MrgX1 antag; AID 624114, 2012;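 active = calcium fluorescence ratio, averaged over duplicates, at least 3 SD of the buffer-well ratio, meaning a nonspecific response in receptor-free cells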;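 also: untransfected parental HEK293 lacking MrgX1 used as counterscreen for MrgX1 allosteric activators; fluorescence change taken during the second addition on a kinetic imager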
HEK293 Ca cntr2: calcium response in parental HEK293 cells, primary screen, counter-screen for MrgX1 agonist project, cell-based, Fluo-4 calcium flux, duplicate, agonist mode. shares compounds with MrgX1 antag. Fluo-4 calcium fluorescence (FDSS); active compounds read high. fluorescence ratio F(max-min)/F0 at 10 µM. 4,000 compounds, 8.7% hits. AID 624115, 2012;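 active = calcium fluorescence ratio at least three times the spread of buffer wells, meaning a non-specific response in parental cells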
* = called active by the depositor; i = inactive; . = not tested or not shown. This is a sample that favours compounds with a hit; in the whole collection about 4.5% have one here.

SMILES	RGS4 inh	MrgX1 agonist	RGS4 act	MrgX1 allo act	PHOSPHO1 block	MrgX1 antag	MrgX1 antag conf	HEK293 Ca flux	HEK293 Ca counter	HEK293 Ca cntr2
COc1cc(C(=O)O[C@H]2C/C(C)=C/CC[C@@]3(C)O[C@@H]3[C@H](O)[C@@H]2C(C)C)cc(OC)c1OC	i	i	i	i	.	i	.	.	.	.
CN(C)S(=O)(=O)c1cccc(NC(=O)CN2C(=O)C3C4C=CC(C4)C3C2=O)c1 (stereo not drawn)	i	i	i	i	9	-6.8*	i	i	i	i
O=C(O)CC(CC(=O)Nc1nncs1)c1ccccc1 (stereo not drawn)	i	i	i	i	-12	i	.	.	.	.
Oc1c(Br)cc(Br)cc1C=Nc1cccc2ncccc12	i	i	i	i	.	-7.1*	83%*	i	i	i
Cc1nc2nc(-c3ccco3)[nH]n2c(=O)c1C	i	i	i	i	0	-12*	i	i	i	i
O=C(Cn1c(C(F)(F)F)nc2ccccc21)Nc1ccccc1C(=O)O	i	i	i	i	37	-5.8*	i	i	i	i
O=C(Nc1ccccc1)c1cccc(N2CCCC2=O)c1	i	i	i	i	-3	-6.7*	i	i	i	i
CCCCNC(=O)C(Cc1ccccc1)NS(=O)(=O)c1ccc2c(c1)c(=O)n(C)c(=O)n2C (stereo not drawn)	.	i	.	i	-2	i	.	.	.	.
COc1ccccc1-c1nnc(SCc2nc3ccccc3s2)n1C	i	i	i	i	-23	-5.8*	i	i	i	i
CC(C)c1ccccc1NC(=O)C1CC(=O)N(C2CCCC2)C1 (stereo not drawn)	i	i	i	i	.	-5.1*	i	i	i	i
NS(=O)(=O)c1ccc(CNC(=S)NCc2ccc(F)cc2)cc1	i	i	i	i	21	i	.	.	.	.
CC(=O)NC(=S)Nc1ccccc1C(=O)NC1CCCCC1	i	i	i	i	12	-8.3*	i	i	i	i
O=C(c1ccc2nc(-c3ccco3)c(-c3ccco3)nc2c1)N1CCN(c2ncccn2)CC1	i	i	i	i	-17	-6*	83%*	i	i	i
COc1ccc(C(=O)COC(=O)CNS(=O)(=O)c2ccc(C)cc2)cc1	i	i	i	i	12	i	.	.	.	.
Cc1ccc(S(=O)(=O)NCC(=O)NCCc2c[nH]c3ccccc23)cc1C	i	i	i	i	20	i	.	.	.	.
O=C(Nc1ccccc1F)c1ccc(C(=O)c2ccccc2)cc1	i	i	i	i	41	-5.6*	84%*	i	i	i
COc1cc(CN(C)C(C)C(=O)Nc2ccc([N+](=O)[O-])cc2Cl)ccc1OC(F)F (stereo not drawn)	i	i	i	i	-28	-21*	i	i	i	i
O=C(Nc1nc(-c2ccccc2)cs1)c1ccc2c(=O)n3c(nc2c1)CCCCC3	i	i	i	i	-19	-12*	9.6%*	i	i	i
CC(Oc1ccc2cc(-c3ccccc3)c(=O)oc2c1)C(=O)NCC1CCC(C(=O)O)CC1 (stereo not drawn)	i	i	i	i	-18	i	.	.	.	.
Cc1nc2ccc(NC(=O)c3cc(S(=O)(=O)N4CCOCC4)ccc3C)cc2s1	i	i	i	i	2	i	.	.	.	.
COc1ccccc1NC(=O)N1CCC(NC(=O)C2CCCCC2)CC1	i	i	i	i	30	-8.2*	i	i	i	i
CCN1CCN(Cc2c(O)ccc3c2O/C(=C\C=C\c2ccccc2)C3=O)CC1	i	i	i	i	-17	i	.	.	.	.
O=c1c(C(c2ccc(O)cc2)c2c(O)nc3n(c2=O)CCS3)c(O)nc2n1CCS2	i	i	i	i	40	i	.	.	.	.
CCOc1ccc(NC(=O)CN(C)C(=O)c2ccc(N3CCCC3)c([N+](=O)[O-])c2)cc1OCC	i	i	i	i	.	i	.	.	.	.
Cc1c(C(=O)N2CCN(c3ncccn3)CC2)sc2nc3n(c(=O)c12)CCCC3	i	i	i	i	-50	-7.4*	i	i	i	i
SMILES	RGS4 inh	MrgX1 agonist	RGS4 act	MrgX1 allo act	PHOSPHO1 block	MrgX1 antag	MrgX1 antag conf	HEK293 Ca flux	HEK293 Ca counter	HEK293 Ca cntr2
COc1ccccc1C(=O)NC1CCCCCCC1	i	i	i	i	-35	-11*	i	i	i	i
CCS(=O)(=O)CCSc1nc2ccccc2s1	i	i	i	i	-10	i	.	.	.	.
Cc1ncc(CN2CCCC(C(=O)Nc3ccc(-c4cscn4)cc3)C2)cn1 (stereo not drawn)	i	i	i	i	17	i	.	.	.	.
CCN(CC)c1ccc(C(=O)O)cc1	i	i	i	i	-15	-5.7*	i	i	i	i
CCOc1ccc(S(=O)(=O)N(CC)CC)cc1NC(=O)CSCc1c(C)noc1C	i	i	i	i	.	i	.	.	.	.
COc1cccc(C2=CC(c3cccs3)n3nnnc3N2)c1 (stereo not drawn)	i	i	i	i	-3	-5.5*	84%*	i	i	i
CCOC(=O)c1sc(N)nc1C(C)(C)C	i	i	i	i	19	i	.	.	.	.

Bioassay records (PubChem BioAssay)
